Measured values published in ChEMBL document CHEMBL3804803, “Pyrrolopyrimidine Derivatives as Novel Inhibitors of Multidrug Resistance-Associated Protein 1 (MRP1, ABCC1)” (J Med Chem, 2016).

Experiments:
[1] = molecular target: T1, Multidrug resistance-associated protein 1 (Homo sapiens, UniProt P33527); experiment: Inhibition of MRP1 in human H69AR cells incubated for 20 mins measured every 60 seconds by calcein-AM accumulation assay
BCRP (ABCG2) = molecular target: T2, BCRP (ABCG2) (Homo sapiens, UniProt Q9UNQ0); experiment: Inhibition of BCRP (unknown origin) expressed in MDCK2 cells assessed as pheophorbide A accumulation at 10 uM preincubated for 20 mins measured after 120 mins by flow cytometry; format: cell-based, MDCK-II; conditions: MDCK2 cells expressing BCRP, probe pheophorbide A
T2 sequence (Q9UNQ0 whole entry): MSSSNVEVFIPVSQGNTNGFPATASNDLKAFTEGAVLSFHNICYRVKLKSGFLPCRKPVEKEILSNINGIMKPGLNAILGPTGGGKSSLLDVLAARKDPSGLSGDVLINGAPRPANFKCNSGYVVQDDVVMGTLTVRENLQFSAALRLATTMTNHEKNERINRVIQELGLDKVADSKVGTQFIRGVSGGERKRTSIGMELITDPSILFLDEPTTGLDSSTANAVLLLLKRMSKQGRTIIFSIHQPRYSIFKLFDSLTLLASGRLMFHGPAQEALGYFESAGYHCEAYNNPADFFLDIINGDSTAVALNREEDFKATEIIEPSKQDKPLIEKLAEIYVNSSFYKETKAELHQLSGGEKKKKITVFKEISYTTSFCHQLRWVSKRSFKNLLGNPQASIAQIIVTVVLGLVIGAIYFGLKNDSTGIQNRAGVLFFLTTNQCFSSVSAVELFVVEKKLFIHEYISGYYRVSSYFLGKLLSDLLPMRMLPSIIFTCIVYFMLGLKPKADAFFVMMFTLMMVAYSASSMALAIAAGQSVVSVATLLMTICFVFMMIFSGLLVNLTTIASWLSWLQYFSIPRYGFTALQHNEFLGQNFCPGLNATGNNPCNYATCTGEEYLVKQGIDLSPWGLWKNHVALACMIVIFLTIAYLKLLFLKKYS
How it was run: (§1)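 MDCK II BCRP cells (GFP detected in FL1 to monitor BCRP expression), about 45,000 per well. Preincubated 20 min at 37 °C, 5% CO2 with compound (1–100 µM solutions, 20 µL into 200 µL final volume). Pheophorbide A added (20 µL of 5 µM solution) for 120 min to reach steady state. Cells resuspended, then flow cytometry: 488 nm excitation, FL3 ≥670 nm. […] The four-parameter logistic top was constrained to Ko143; ≥3 experiments in duplicate.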

[2] = molecular target: T1, Multidrug resistance-associated protein 1; experiment: Inhibition of MRP1 in human H69AR cells assessed as daunorubicin accumulation preincubated for 15 mins measured after 180 mins by flow cytometry; format: cell-based
How it was run: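 H69 AR cells, about 60,000 per well in culture medium. Preincubated 15 min with compound diluted in unsupplemented medium, then daunorubicin added (20 µL of 30 µM solution). Held 180 min at 37 °C, 5% CO2, protected from light, to reach steady state. Cells resuspended; flow cytometry with 488 nm excitation, FL3 ≥670 nm. IC50 from four-parameter logistic with variable Hill slope; ≥3 independent experiments in duplicate.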

Homo sapiens = species: Homo sapiens; experiment: Inhibition of P-gp (unknown origin) at 10 uM after 30 mins by calcein AM accumulation assay
[3] = Inhibition of P-gp in human A2780/ADR cells after 30 mins by calcein AM accumulation assay; format: cell-based; conditions: 0.5 h
[4] = Cytotoxicity against human H69AR cells overexpressing MRP1 assessed as growth inhibition after 72 hrs by MTT assay; format: cell-based
How it was run: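 H69 AR cells, about 20,000 per well, exposed 72 h at 37 °C in humidified CO2 to test compound diluted in culture medium (100 nM to 100 µM solutions, 20 µL added to 180 µL cells). Then MTT (5 mg/mL, 20 µL) for 1 h, formazan taken up in DMSO, absorbance 570 nm minus 690 nm. Plain medium set 100% viability, 10% DMSO 0%. GI50 from variable-slope nonlinear fit; ≥3 independent experiments in duplicate.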

[5] = molecular target: T3, Broad substrate specificity ATP-binding cassette transporter ABCG2 (Homo sapiens, UniProt Q9UNQ0); experiment: Inhibition of BCRP (unknown origin) expressed in MDCK2 cells assessed as pheophorbide A accumulation preincubated for 20 mins measured after 120 mins by flow cytometry; format: cell-based, MDCK-II
T3 sequence (Q9UNQ0 whole entry): T2 sequence (Q9UNQ0 whole entry)
How it was run: as §1

[6] = Cytotoxicity against human H69AR cells overexpressing MRP1 assessed as reduction in cell viability at 10 uM after 72 hrs by MTT assay; format: cell-based; conditions: for Activity: h69ar, 72 h, 10 µM
How it was run: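 H69 AR cells, about 20,000 per well, 72 h at 37 °C in humidified CO2 with compound at 10 µM. MTT (5 mg/mL, 20 µL) added for 1 h, then DMSO solubilization and absorbance 570 nm with 690 nm background. Viability scaled between plain medium (100%) and 10% DMSO (0%). ≥3 independent experiments in duplicate.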

[7] = molecular target: T1, Multidrug resistance-associated protein 1; conditions: h69ar, 72 h, 5 µM
[8] = molecular target: T1, Multidrug resistance-associated protein 1; conditions: h69ar, 72 h, 10 µM
[9] = molecular target: T1, Multidrug resistance-associated protein 1; conditions: h69ar, 72 h, 1 µM
[10] = molecular target: T1, Multidrug resistance-associated protein 1; experiment: Inhibition of MRP1 in daunorubicin resistant human H69AR cells assessed as potentiation of daunorubicin-induced growth inhibition at 1 to 10 uM after 72 hrs by MTT assay relative to control; format: cell-based
[11] = molecular target: T1, Multidrug resistance-associated protein 1; experiment: Inhibition of MRP1 in human H69AR cells incubated for 20 mins measured […] by calcein-AM accumulation assay; format: cell-based
How it was run: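 H69 AR cells, about 60,000 per well in Krebs-HEPES buffer pH 7.4. Incubated 20 min at 37 °C, 5% CO2 with compound (100 nM–100 µM solutions, 20 µL in 200 µL final volume). Calcein AM then added (20 µL of 3.125 µM). Fluorescence (ex 485/em 520 nm, 37 °C) read every 60 s. Slope between min 5 and 30 plotted against log concentration; four-parameter logistic fit; ≥3 experiments in duplicate.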

T1 sequence (P33527 whole entry): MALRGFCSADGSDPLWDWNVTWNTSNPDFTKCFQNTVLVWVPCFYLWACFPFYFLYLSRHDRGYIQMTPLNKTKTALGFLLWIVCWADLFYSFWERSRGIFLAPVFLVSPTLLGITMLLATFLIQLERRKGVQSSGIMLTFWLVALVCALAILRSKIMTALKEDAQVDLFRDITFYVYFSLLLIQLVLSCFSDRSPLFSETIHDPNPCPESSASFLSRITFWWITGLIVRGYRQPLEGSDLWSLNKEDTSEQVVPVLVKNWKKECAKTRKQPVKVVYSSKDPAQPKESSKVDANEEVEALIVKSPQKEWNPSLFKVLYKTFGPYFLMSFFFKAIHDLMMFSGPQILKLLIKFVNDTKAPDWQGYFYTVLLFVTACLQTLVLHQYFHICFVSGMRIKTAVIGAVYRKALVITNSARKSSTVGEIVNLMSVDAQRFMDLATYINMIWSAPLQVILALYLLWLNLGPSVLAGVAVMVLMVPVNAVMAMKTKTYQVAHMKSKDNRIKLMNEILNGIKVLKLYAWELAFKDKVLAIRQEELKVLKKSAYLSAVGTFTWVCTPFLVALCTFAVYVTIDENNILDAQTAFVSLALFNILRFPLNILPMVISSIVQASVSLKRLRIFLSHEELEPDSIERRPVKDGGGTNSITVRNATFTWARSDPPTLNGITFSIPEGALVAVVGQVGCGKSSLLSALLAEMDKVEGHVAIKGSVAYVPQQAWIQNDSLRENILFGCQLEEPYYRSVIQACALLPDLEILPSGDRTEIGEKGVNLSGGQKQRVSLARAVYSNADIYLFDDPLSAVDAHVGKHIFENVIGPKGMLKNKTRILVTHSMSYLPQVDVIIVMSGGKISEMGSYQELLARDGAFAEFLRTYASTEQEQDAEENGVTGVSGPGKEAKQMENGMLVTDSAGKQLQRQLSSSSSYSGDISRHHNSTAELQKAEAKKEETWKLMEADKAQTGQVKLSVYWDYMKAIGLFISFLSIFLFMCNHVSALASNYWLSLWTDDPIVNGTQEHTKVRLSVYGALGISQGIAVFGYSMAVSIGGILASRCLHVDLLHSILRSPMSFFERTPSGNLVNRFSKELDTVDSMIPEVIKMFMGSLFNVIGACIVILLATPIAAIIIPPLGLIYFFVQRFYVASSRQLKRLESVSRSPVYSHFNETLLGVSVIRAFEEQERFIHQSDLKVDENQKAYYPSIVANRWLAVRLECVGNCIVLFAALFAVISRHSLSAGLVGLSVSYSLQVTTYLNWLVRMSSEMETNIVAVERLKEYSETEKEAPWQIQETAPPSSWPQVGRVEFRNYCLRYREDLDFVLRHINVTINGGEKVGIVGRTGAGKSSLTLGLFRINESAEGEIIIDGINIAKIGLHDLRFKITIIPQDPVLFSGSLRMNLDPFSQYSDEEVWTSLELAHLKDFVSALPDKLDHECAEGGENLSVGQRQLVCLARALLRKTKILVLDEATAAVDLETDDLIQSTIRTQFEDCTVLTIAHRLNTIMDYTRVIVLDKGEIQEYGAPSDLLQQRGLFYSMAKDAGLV

SMILES | IC50 [1] [nM] | inhibition at 2 h, 10 µM (BCRP (ABCG2)) [%] | IC50 [2] [nM] | inhibition (Homo sapiens) [%] | IC50 [3] [nM] | GI50 at 72 h [4] [nM] | IC50 [5] [nM] | Activity [6] | cytotoxicity at 72 h, 10 µM ([6]; H69AR cells overexpressing MRP1, read-out: INH) [%] | GI50 [7] [nM] | GI50 [8] [nM] | GI50 [9] [nM] | fold change (FC) [10] | IC50 [11] [nM]
Cn1cc(C#N)c2ncnc(N3CCN(CCc4ccccc4)CC3)c21 | 714 | < 25 | 700 | > 25 | – | – | – | – | – | – | – | – | – | –
N#Cc1c2n(c3c(N4CCN(CCc5ccccc5)CC4)ncnc13)CCCC2 | 370 | > 25 | 197 | > 25 | 18800 | 39900 | 8190 | Non-toxic | – | – | – | – | – | –
N#Cc1cn(-c2ccccc2)c2c(N3CCN(CCc4ccccc4)CC3)ncnc12 | 750 | < 25 | 340 | > 25 | 6820 | 23600 | – | – | 40 | – | – | – | – | –
N#Cc1cn(CCc2ccccc2)c2c(N3CCN(CCc4ccccc4)CC3)ncnc12 | 1020 | < 25 | 1120 | > 25 | 32500 | – | – | – | – | – | – | – | – | –
CN1CCN(c2ncnc3c(C#N)c4n(c23)CCCC4)CC1 | 5060 | > 25 | 2870 | > 25 | – | – | 4250 | – | – | – | – | – | – | –
N#Cc1c2n(c3c(N4CCNCC4)ncnc13)CCCC2 | 27300 | > 25 | 10800 | > 25 | – | 60600 | – | Non-toxic | – | 2480 | 1830 | 2940 | – | –
N#Cc1c2n(c3c(Nc4ccccc4)ncnc13)CCCC2 | 14200 | > 25 | 9410 | > 25 | – | – | 7680 | – | – | – | – | – | – | –
CCCn1cc(C#N)c2ncnc(N3CCN(CCc4ccccc4)CC3)c21 | 543 | < 25 | 418 | > 25 | 41900 | – | – | – | – | – | – | – | – | –
N#Cc1cn(CCCc2ccccc2)c2c(N3CCN(Cc4ccccc4)CC3)ncnc12 | 3150 | < 25 | 2360 | > 25 | – | – | – | – | – | – | – | – | – | –
N#Cc1cn(C2CC2)c2c(N3CCN(CCc4ccccc4)CC3)ncnc12 | 247 | < 25 | 200 | > 25 | – | 36000 | – | Non-toxic | – | – | – | – | 10 | –
N#Cc1cn(CCc2ccccc2)c2c(N3CCN(Cc4ccccc4)CC3)ncnc12 | 910 | < 25 | 983 | > 25 | – | – | – | – | – | – | – | – | – | –
CCn1cc(C#N)c2ncnc(N3CCN(CCc4ccccc4)CC3)c21 | 1060 | < 25 | 789 | > 25 | – | – | – | – | – | – | – | – | – | –
CC(C)n1cc(C#N)c2ncnc(N3CCN(CCc4ccccc4)CC3)c21 | 821 | < 25 | 1240 | > 25 | – | – | – | – | – | – | – | – | – | –
N#Cc1cn(-c2ccccc2)c2c(N3CCN(Cc4ccccc4)CC3)ncnc12 | 1220 | < 25 | 866 | > 25 | – | – | – | – | – | – | – | – | – | –
N#Cc1c2n(c3c(NCCc4ccccc4)ncnc13)CCCC2 | 8370 | > 25 | 4980 | > 25 | – | – | – | – | – | – | – | – | – | –
N#Cc1c2n(c3c(N4CCN(CCc5ccccc5)CC4)ncnc13)CCCCC2 | – | > 25 | 643 | > 25 | 19200 | 79800 | 9940 | Non-toxic | – | – | – | – | – | 833
N#Cc1c2n(c3c(N4CCN(c5ccccc5)CC4)ncnc13)CCCC2 | 2560 | > 25 | 2900 | > 25 | – | – | 5910 | – | – | – | – | – | – | –
N#Cc1c2n(c3c(N4CCN(Cc5ccccc5)CC4)ncnc13)CCCC2 | 671 | > 25 | 636 | > 25 | 32300 | – | 8240 | – | – | – | – | – | – | –
N#Cc1c2n(c3c(N4CCN(C(c5ccccc5)c5ccccc5)CC4)ncnc13)CCCC2 | 1620 | > 25 | 1070 | > 25 | – | – | 14300 | – | – | – | – | – | – | –
N#Cc1c2n(c3c(NCCCc4ccccc4)ncnc13)CCCC2 | 2500 | > 25 | 2840 | > 25 | – | 132000 | 6070 | Non-toxic | – | 751 | 450 | 2410 | – | –
N#Cc1c2n(c3c(N4CCN(C(c5ccccc5)c5ccccc5)CC4)ncnc13)CCCCC2 | – | > 25 | 1010 | > 25 | 28600 | – | 8710 | – | – | – | – | – | – | 1950
N#Cc1c2n(c3c(NCc4ccccc4)ncnc13)CCCC2 | 14200 | > 25 | 8800 | > 25 | – | – | 15800 | – | – | – | – | – | – | –
N#Cc1c2n(c3c(N4CCN(c5ccccc5)CC4)ncnc13)CCCCC2 | – | > 25 | 15100 | > 25 | – | – | – | – | – | – | – | – | – | 8980
N#Cc1cn(CCCc2ccccc2)c2c(N3CCN(CCc4ccccc4)CC3)ncnc12 | 956 | < 25 | 586 | > 25 | – | – | – | – | – | – | – | – | – | –
N#Cc1cn(Cc2ccccc2)c2c(N3CCN(CCc4ccccc4)CC3)ncnc12 | 1000 | < 25 | 623 | > 25 | 10600 | – | – | – | – | – | – | – | – | –
N#Cc1cn(Cc2ccccc2)c2c(N3CCN(Cc4ccccc4)CC3)ncnc12 | 2770 | < 25 | 876 | > 25 | – | – | – | – | – | – | – | – | – | –
